Laboratory results from ChEMBL document CHEMBL3632558, “Synthesis, antimycobacterial and antibacterial activity of l-[(1R,2S)-2-fluorocyclopropyl]naphthyridone derivatives containing an oxime-functionalized pyrrolidine moiety” (2015).

Legend:
Format in all cases: functional
[1] = test system: Klebsiella pneumoniae; test: Antibacterial activity against Klebsiella pneumoniae 14-4 after 18 to 24 hrs
In short: (§1)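 MIC by standard NCCLS reference procedure (M100-S11); lowest concentration of compound inhibiting visible bacterial growth after incubation at 35 °C for 18–24 h, read as complete inhibition of growth. Ciprofloxacin, levofloxacin and moxifloxacin run alongside as reference agents.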

[2] = test system: Escherichia coli; test: Antibacterial activity against Escherichia coli ATCC 25922 after 18 to 24 hrs; in short: as §1
[3] = test system: Mycobacterium tuberculosis; test: Antimycobacterial activity against Mycobacterium tuberculosis H37Rv ATCC 27294 by alamar blue assay
In short: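 Microplate Alamar Blue Assay; MIC is the lowest concentration giving ≥90% reduction in fluorescence relative to the mean of replicate bacterium-only controls. MDR strain 6133 is resistant to isoniazid and rifampicin.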

[4] = test system: Enterococcus faecium; test: Antibacterial activity against Enterococcus faecium 14-6 after 18 to 24 hrs; in short: as §1
[5] = test system: Staphylococcus aureus; test: Antibacterial activity against methicillin-sensitive Staphylococcus aureus 14-1 after 18 to 24 hrs; in short: as §1
[6] = test system: Klebsiella pneumoniae; test: Antibacterial activity against ESBL-positive Klebsiella pneumoniae 14-17 after 18 to 24 hrs; in short: as §1
[7] = test system: Klebsiella pneumoniae; test: Antibacterial activity against Klebsiella pneumoniae 14-3 after 18 to 24 hrs; in short: as §1
[8] = test system: Staphylococcus epidermidis; test: Antibacterial activity against methicillin-resistant Staphylococcus epidermidis 14-21 after 18 to 24 hrs
[9] = test system: Staphylococcus epidermidis; test: Antibacterial activity against methicillin-resistant Staphylococcus epidermidis 14-39 after 18 to 24 hrs
[10] = test system: Enterococcus faecium; test: Antibacterial activity against Enterococcus faecium 14-5 after 18 to 24 hrs; in short: as §1
[11] = test system: Pseudomonas aeruginosa; test: Antibacterial activity against Pseudomonas aeruginosa 14-14 after 18 to 24 hrs; in short: as §1
[12] = test system: Staphylococcus epidermidis; test: Antibacterial activity against methicillin-sensitive Staphylococcus epidermidis 14-2 after 18 to 24 hrs; in short: as §1
[13] = test system: Enterococcus faecium; test: Antibacterial activity against Enterococcus faecium 14-1 after 18 to 24 hrs; in short: as §1
[14] = test system: Klebsiella pneumoniae; test: Antibacterial activity against ESBL-positive Klebsiella pneumoniae 14-19 after 18 to 24 hrs; in short: as §1
[15] = test system: Klebsiella pneumoniae; test: Antibacterial activity against ESBL-positive Klebsiella pneumoniae 14-18 after 18 to 24 hrs; in short: as §1
[16] = test system: Staphylococcus aureus; test: Antibacterial activity against methicillin-resistant Staphylococcus aureus 14-5 after 18 to 24 hrs
[17] = test system: Staphylococcus epidermidis; test: Antibacterial activity against methicillin-resistant Staphylococcus epidermidis 14-37 after 18 to 24 hrs
[18] = test system: Staphylococcus aureus; test: Antibacterial activity against methicillin-sensitive Staphylococcus aureus 14-3 after 18 to 24 hrs; in short: as §1
[19] = test system: Streptococcus pneumoniae; test: Antibacterial activity against Streptococcus pneumoniae ATCC 19615 after 18 to 24 hrs; in short: as §1
[20] = test system: Klebsiella pneumoniae; test: Antibacterial activity against Klebsiella pneumoniae 14-2 after 18 to 24 hrs; in short: as §1
[21] = test system: Staphylococcus aureus; test: Antibacterial activity against methicillin-sensitive Staphylococcus aureus 14-4 after 18 to 24 hrs; in short: as §1
[22] = test system: Pseudomonas aeruginosa; test: Antibacterial activity against Pseudomonas aeruginosa ATCC 27853 after 18 to 24 hrs; in short: as §1
[23] = test system: Staphylococcus aureus; test: Antibacterial activity against methicillin-sensitive Staphylococcus aureus 14-2 after 18 to 24 hrs; in short: as §1
[24] = test system: Enterococcus faecium; test: Antibacterial activity against Enterococcus faecium 14-2 after 18 to 24 hrs; in short: as §1
[25] = test system: Enterococcus faecalis; test: Antibacterial activity against Enterococcus faecalis 14-1 after 18 to 24 hrs; in short: as §1
[26] = test system: Staphylococcus epidermidis; test: Antibacterial activity against methicillin-resistant Staphylococcus epidermidis 14-22 after 18 to 24 hrs
[27] = test system: Escherichia coli; test: Antibacterial activity against ESBL-positive Escherichia coli 14-1 after 18 to 24 hrs; in short: as §1
[28] = test system: Pseudomonas aeruginosa; test: Antibacterial activity against Pseudomonas aeruginosa 14-9 after 18 to 24 hrs; in short: as §1
[29] = test system: Escherichia coli; test: Antibacterial activity against ESBL-positive Escherichia coli 14-2 after 18 to 24 hrs; in short: as §1
[30] = test system: Staphylococcus aureus; test: Antibacterial activity against Staphylococcus aureus CMCC 26003 after 18 to 24 hrs; in short: as §1
[31] = test system: Staphylococcus aureus; test: Antibacterial activity against methicillin-resistant Staphylococcus aureus 14-4 after 18 to 24 hrs
[32] = test system: Klebsiella pneumoniae; test: Antibacterial activity against Klebsiella pneumoniae 14-1 after 18 to 24 hrs; in short: as §1
[33] = test system: Pseudomonas aeruginosa; test: Antibacterial activity against Pseudomonas aeruginosa 14-16 after 18 to 24 hrs; in short: as §1
[34] = test system: Pseudomonas aeruginosa; test: Antibacterial activity against Pseudomonas aeruginosa 14-19 after 18 to 24 hrs; in short: as §1
[35] = test system: Escherichia coli; test: Antibacterial activity against Escherichia coli 14-1 after 18 to 24 hrs; in short: as §1
[36] = test system: Escherichia coli; test: Antibacterial activity against Escherichia coli 14-2 after 18 to 24 hrs; in short: as §1
[37] = test system: Enterococcus faecalis; test: Antibacterial activity against Enterococcus faecalis 14-2 after 18 to 24 hrs; in short: as §1
[38] = test system: Pseudomonas aeruginosa; test: Antibacterial activity against Pseudomonas aeruginosa 14-15 after 18 to 24 hrs; in short: as §1

CO/N=C1\CN(c2nc3c(cc2F)c(=O)c(C(=O)O)cn3[C@@H]2C[C@@H]2F)CC1N (stereo partly specified)
4 µg/mL: MIC [22]
32 µg/mL: MIC [5] | MIC [17] | MIC [26]
> 128 µg/mL: MIC [4] | MIC [7] | MIC [14] | MIC [29] | MIC [32]
0.25 µg/mL: MIC [2] | MIC [19]
128 µg/mL: MIC [1] | MIC [10] | MIC [12] | MIC [13] | MIC [20] | MIC [24] | MIC [25] | MIC [31] | MIC [35] | MIC [36]
8 µg/mL: MIC [6] | MIC [11] | MIC [15] | MIC [28] | MIC [33] | MIC [34] | MIC [38]
64 µg/mL: MIC [8] | MIC [9] | MIC [16]
16 µg/mL: MIC [27]
1 µg/mL: MIC [18] | MIC [21]
0.867 µg/mL: MIC90 [3]
2 µg/mL: MIC [37]
0.5 µg/mL: MIC [23] | MIC [30]

NC1CN(c2nc3c(cc2F)c(=O)c(C(=O)O)cn3[C@@H]2C[C@@H]2F)C/C1=N\OCc1ccccc1 (stereo partly specified)
< 0.008 µg/mL: MIC [23] | MIC [30]
16 µg/mL: MIC [5] | MIC [22]
1 µg/mL: MIC [21] | MIC [37]
32 µg/mL: MIC [6] | MIC [8] | MIC [11] | MIC [15] | MIC [26] | MIC [28] | MIC [31] | MIC [33] | MIC [34] | MIC [38]
0.5 µg/mL: MIC [2] | MIC [18] | MIC [19]
1.92 µg/mL: MIC90 [3]
> 128 µg/mL: MIC [1] | MIC [4] | MIC [7] | MIC [14] | MIC [20] | MIC [29] | MIC [32] | MIC [35] | MIC [36]
64 µg/mL: MIC [9] | MIC [12] | MIC [13] | MIC [16] | MIC [17] | MIC [24] | MIC [25]
128 µg/mL: MIC [10] | MIC [27]
